# Active and inactive are the calls of the source. The rule behind the calls is not given here.
# Organism: Mus musculus
# Assay: Immunostimulatory activity in C57BL/6 mouse splenocytes assessed as IL-4/IFN-gamma ratio at 100 ng/ml after 72 hrs by ELISA
# Format: functional, cell-based
# In short: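 Whole C57BL/6 splenocytes were given compound at 100 ng/mL or DMSO for 72 h in RPMI1640 with 10% FCS. Supernatant IL-4 and IFN-γ were measured by ELISA. The IL-4/IFN-γ ratio was normalized to the DMSO control. Triplicate, mean ± SD.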
row,Compound,Activity
1,CCCCCCCCCCCCCC/C=C\OC[C@@H](O)COP(=O)(O)OCCN,Active
2,CCCCC/C=C\C/C=C\CCCCCCCC/C=C\OC[C@@H](O)COP(=O)(O)OCCN,Active
3,CCCCCCCC/C=C\CCCCCCCCC#COC[C@@H](O)COP(=O)(O)OCCN,Active
4,CCCCC/C=C\C/C=C\CCCCCCCCC#COC[C@@H](O)COP(=O)(O)OCCN,Active
5,CCCCCCCC/C=C\CCCCCCCCCCCCOC[C@@H](O)COP(=O)(O)OCCN,Active
6,CCCCCCCC/C=C\CCCCCCCC(=O)OC[C@@H](O)COP(=O)(O)OCCN,Active

# Organism: Mus musculus
# Assay: Immunostimulatory activity in C57BL/6 mouse splenocytes assessed as IL-4 production at 100 ng/ml after 72 hrs by ELISA
# Format: functional, cell-based
# In short: (§1)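 C57BL/6 mouse splenocytes were cultured for 72 h with compound at 100 ng/mL or DMSO vehicle in RPMI1640 with 10% FCS, humidified 5% CO2. IFN-γ and IL-4 in the supernatants were measured by ELISA. Assays were run in triplicate and reported as mean ± SD.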
row,Compound,Activity
1,CCCCCCCCCCCCCC/C=C\OC[C@@H](O)COP(=O)(O)OCCN,Active
2,CCCCCCCC/C=C\CCCCCCCCC#COC[C@@H](O)COP(=O)(O)OCCN,Active
3,CCCCCCCC/C=C\CCCCCCCCCCCCOC[C@@H](O)COP(=O)(O)OCCN,Active
4,CCCCCCCC/C=C\CCCCCCCC(=O)OC[C@@H](O)COP(=O)(O)OCCN,Active

# System: 2H4
# Assay: Immunostimulatory activity in mouse NKT hybridoma 2H4 cells assessed as IL-2 production at 100 ng/ml after 24 hrs by plate-bound mCD1d presenting assay
# Format: functional, cell-based
# In short: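 Plates were coated with mouse CD1d protein overnight at 4 °C, PBS-washed and blocked with PBS/10% FCS for 1 h. Compound at 100 ng/mL was loaded for 24 h at 37 °C, then washed off. 2H4 NKT hybridoma cells were added, and IL-2 was measured by ELISA after 24 h. Data are mean ± SD of three independent experiments, with Student's t test against vehicle.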
row,Compound,Activity
1,CCCCC/C=C\C/C=C\CCCCCCCC/C=C\OC[C@@H](O)COP(=O)(O)OCCN,Active
2,CCCCCCCC/C=C\CCCCCCCCC#COC[C@@H](O)COP(=O)(O)OCCN,Active
3,CCCCC/C=C\C/C=C\CCCCCCCCC#COC[C@@H](O)COP(=O)(O)OCCN,Active
4,CCCCCCCC/C=C\CCCCCCCCCCCCOC[C@@H](O)COP(=O)(O)OCCN,Active
5,CCCCCCCC/C=C\CCCCCCCC(=O)OC[C@@H](O)COP(=O)(O)OCCN,Active

# System: Mus musculus
# Assay: In vivo immunostimulatory activity in C57BL/6 mouse assessed as increase in serum IFN-gamma level at 1 ug, ip after 2 hrs by ELISA
# Format: functional, organism-based
# In short: (§2)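 C57BL/6 mice were given compound by intraperitoneal injection. Serum IFN-γ and IL-4 were measured at 2 h and at a later time point. Data are mean ± SD.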
row,Compound,Activity
1,CCCCCCCCCCCCCC/C=C\OC[C@@H](O)COP(=O)(O)OCCN,Active
2,CCCCC/C=C\C/C=C\CCCCCCCC/C=C\OC[C@@H](O)COP(=O)(O)OCCN,Active
3,CCCCCCCC/C=C\CCCCCCCCC#COC[C@@H](O)COP(=O)(O)OCCN,Active
4,CCCCC/C=C\C/C=C\CCCCCCCCC#COC[C@@H](O)COP(=O)(O)OCCN,Active
5,CCCCCCCC/C=C\CCCCCCCCCCCCOC[C@@H](O)COP(=O)(O)OCCN,Active
6,CCCCCCCC/C=C\CCCCCCCC(=O)OC[C@@H](O)COP(=O)(O)OCCN,Active

# Organism: Mus musculus
# Assay: Immunostimulatory activity in C57BL/6 mouse splenocytes assessed as IFN-gamma production at 100 ng/ml after 72 hrs by ELISA
# Format: functional, cell-based
# In short: as §1
row,Compound,Activity
1,CCCCCCCCCCCCCC/C=C\OC[C@@H](O)COP(=O)(O)OCCN,Active
2,CCCCC/C=C\C/C=C\CCCCCCCC/C=C\OC[C@@H](O)COP(=O)(O)OCCN,Active
3,CCCCCCCC/C=C\CCCCCCCCC#COC[C@@H](O)COP(=O)(O)OCCN,Active
4,CCCCC/C=C\C/C=C\CCCCCCCCC#COC[C@@H](O)COP(=O)(O)OCCN,Active
5,CCCCCCCC/C=C\CCCCCCCCCCCCOC[C@@H](O)COP(=O)(O)OCCN,Active
6,CCCCCCCC/C=C\CCCCCCCC(=O)OC[C@@H](O)COP(=O)(O)OCCN,Active

# System: Mus musculus
# Assay: In vivo immunostimulatory activity in C57BL/6 mouse assessed as increase in serum IL-4 level at 1 ug, ip after 2 to 24 hrs by ELISA
# Format: functional, organism-based
# In short: as §2
row,Compound,Activity
1,CCCCCCCCCCCCCC/C=C\OC[C@@H](O)COP(=O)(O)OCCN,Active
2,CCCCC/C=C\C/C=C\CCCCCCCC/C=C\OC[C@@H](O)COP(=O)(O)OCCN,Active
3,CCCCCCCC/C=C\CCCCCCCCC#COC[C@@H](O)COP(=O)(O)OCCN,Active
4,CCCCC/C=C\C/C=C\CCCCCCCCC#COC[C@@H](O)COP(=O)(O)OCCN,Active
5,CCCCCCCC/C=C\CCCCCCCCCCCCOC[C@@H](O)COP(=O)(O)OCCN,Active
6,CCCCCCCC/C=C\CCCCCCCC(=O)OC[C@@H](O)COP(=O)(O)OCCN,Active

# System: Mus musculus
# Assay: In vivo immunostimulatory activity in C57BL/6 mouse assessed as increase in serum IFN-gamma level at 1 ug, ip after 24 hrs by ELISA
# Format: functional, organism-based
# In short: as §2
row,Compound,Activity
1,CCCCC/C=C\C/C=C\CCCCCCCC/C=C\OC[C@@H](O)COP(=O)(O)OCCN,inactive
2,CCCCCCCC/C=C\CCCCCCCCC#COC[C@@H](O)COP(=O)(O)OCCN,inactive
3,CCCCC/C=C\C/C=C\CCCCCCCCC#COC[C@@H](O)COP(=O)(O)OCCN,inactive
4,CCCCCCCC/C=C\CCCCCCCCCCCCOC[C@@H](O)COP(=O)(O)OCCN,inactive
5,CCCCCCCC/C=C\CCCCCCCC(=O)OC[C@@H](O)COP(=O)(O)OCCN,inactive
